Measured values taken from ChEMBL document CHEMBL1154842, “Synthesis, radiolabeling, and biological evaluation of (R)- and (S)-2-amino-3-[(18)F]fluoro-2-methylpropanoic acid (FAMP) and (R)- and (S)-3-[(18)F]fluoro-2-methyl-2-N-(methylamino)propanoic acid (NMeFAMP) as potential PET radioligands for imaging brain tumors” (J Med Chem, 2010).

Legend:
Muscle tissue [1] = assay: Biodistribution in muscle of Fischer 344 rat bearing rat 9L cells at 20 uCi, iv after 60 mins; assay type: ADME, organism-based; details: in vivo, 1 h
In short: (§1)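 Male Fischer 344 rats (200–250 g) carrying intracranial 9L gliosarcoma (5×10^4 cells implanted stereotactically, 10–12 days growth), under ketamine:xylazine anaesthesia. About 20 μCi tracer in 0.5 mL sterile saline given via tail-vein catheter. Groups of 4–5 were killed by intracardiac KCl at 15 (NMeFAMP only), 30, 60 or 120 min. Tissues were weighed and gamma-counted, decay-corrected, and reported as %ID/g, mean ± SD.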

Heart [2] = assay: Biodistribution in heart of Fischer 344 rat bearing rat 9L cells at 20 uCi, iv after 120 mins; assay type: ADME, organism-based; details: in vivo, 2 h; in short: as §1
[3] = Ratio of drug level from tumor to brain of Fischer 344 rat bearing rat 9L cells at 20 uCi, iv after 60 mins; details: in vivo, 1 h
Liver [4] = assay: Biodistribution in liver of Fischer 344 rat bearing rat 9L cells at 20 uCi, iv after 30 mins; assay type: ADME, organism-based; details: in vivo, 0.5 h; in short: as §1
[5] = Biodistribution in testis of Fischer 344 rat bearing rat 9L cells at 20 uCi, iv after 120 mins; assay type: ADME, organism-based; details: in vivo, 2 h; in short: as §1
Kidney [6] = assay: Biodistribution in kidney of Fischer 344 rat bearing rat 9L cells at 20 uCi, iv after 60 mins; assay type: ADME, organism-based; details: in vivo, 1 h; in short: as §1
Blood [7] = assay: Biodistribution in blood of Fischer 344 rat bearing rat 9L cells at 20 uCi, iv after 120 mins; assay type: ADME, organism-based; details: in vivo, 2 h; in short: as §1
Liver [8] = assay: Biodistribution in liver of Fischer 344 rat bearing rat 9L cells at 20 uCi, iv after 120 mins; assay type: ADME, organism-based; details: in vivo, 2 h; in short: as §1
Blood [9] = assay: Biodistribution in blood of Fischer 344 rat bearing rat 9L cells at 20 uCi, iv after 60 mins; assay type: ADME, organism-based; details: in vivo, 1 h; in short: as §1
Kidney [10] = assay: Biodistribution in kidney of Fischer 344 rat bearing rat 9L cells at 20 uCi, iv after 120 mins; assay type: ADME, organism-based; details: in vivo, 2 h; in short: as §1
Pancreas [11] = assay: Biodistribution in pancreas of Fischer 344 rat bearing rat 9L cells at 20 uCi, iv after 120 mins; assay type: ADME, organism-based; details: in vivo, 2 h; in short: as §1
Bone [12] = assay: Biodistribution in bone of Fischer 344 rat bearing rat 9L cells at 20 uCi, iv after 120 mins; assay type: ADME, organism-based, Bone element; details: in vivo, 2 h; in short: as §1
[13] = Biodistribution in tumor of Fischer 344 rat bearing rat 9L cells at 20 uCi, iv after 30 mins; details: in vivo, 0.5 h
Lung [14] = assay: Biodistribution in lung of Fischer 344 rat bearing rat 9L cells at 20 uCi, iv after 30 mins; assay type: ADME, organism-based; details: in vivo, 0.5 h; in short: as §1
Bone [15] = assay: Biodistribution in bone of Fischer 344 rat bearing rat 9L cells at 20 uCi, iv after 30 mins; assay type: ADME, organism-based, Bone element; details: in vivo, 0.5 h; in short: as §1
Spleen [16] = assay: Biodistribution in spleen of Fischer 344 rat bearing rat 9L cells at 20 uCi, iv after 30 mins; assay type: ADME, organism-based; details: in vivo, 0.5 h; in short: as §1
Blood [17] = assay: Biodistribution in blood of Fischer 344 rat bearing rat 9L cells at 20 uCi, iv after 30 mins; assay type: ADME, organism-based; details: in vivo, 0.5 h; in short: as §1
Bone [18] = assay: Biodistribution in bone of Fischer 344 rat bearing rat 9L cells at 20 uCi, iv after 60 mins; assay type: ADME, organism-based, Bone element; details: in vivo, 1 h; in short: as §1
Muscle tissue [19] = assay: Biodistribution in muscle of Fischer 344 rat bearing rat 9L cells at 20 uCi, iv after 120 mins; assay type: ADME, organism-based; details: in vivo, 2 h; in short: as §1
Pancreas [20] = assay: Biodistribution in pancreas of Fischer 344 rat bearing rat 9L cells at 20 uCi, iv after 30 mins; assay type: ADME, organism-based; details: in vivo, 0.5 h; in short: as §1
Kidney [21] = assay: Biodistribution in kidney of Fischer 344 rat bearing rat 9L cells at 20 uCi, iv after 30 mins; assay type: ADME, organism-based; details: in vivo, 0.5 h; in short: as §1
Lung [22] = assay: Biodistribution in lung of Fischer 344 rat bearing rat 9L cells at 20 uCi, iv after 60 mins; assay type: ADME, organism-based; details: in vivo, 1 h; in short: as §1
Heart [23] = assay: Biodistribution in heart of Fischer 344 rat bearing rat 9L cells at 20 uCi, iv after 30 mins; assay type: ADME, organism-based; details: in vivo, 0.5 h; in short: as §1
Muscle tissue [24] = assay: Biodistribution in muscle of Fischer 344 rat bearing rat 9L cells at 20 uCi, iv after 30 mins; assay type: ADME, organism-based; details: in vivo, 0.5 h; in short: as §1
Spleen [25] = assay: Biodistribution in spleen of Fischer 344 rat bearing rat 9L cells at 20 uCi, iv after 120 mins; assay type: ADME, organism-based; details: in vivo, 2 h; in short: as §1
[26] = Ratio of drug level from tumor to brain of Fischer 344 rat bearing rat 9L cells at 20 uCi, iv after 120 mins; assay type: ADME, organism-based; details: in vivo, 2 h
[27] = Biodistribution in testis of Fischer 344 rat bearing rat 9L cells at 20 uCi, iv after 60 mins; assay type: ADME, organism-based; details: in vivo, 1 h; in short: as §1
Pancreas [28] = assay: Biodistribution in pancreas of Fischer 344 rat bearing rat 9L cells at 20 uCi, iv after 60 mins; assay type: ADME, organism-based; details: in vivo, 1 h; in short: as §1
[29] = Biodistribution in testis of Fischer 344 rat bearing rat 9L cells at 20 uCi, iv after 30 mins; assay type: ADME, organism-based; details: in vivo, 0.5 h; in short: as §1
Brain = assay: Biodistribution in brain of Fischer 344 rat bearing rat 9L cells at 20 uCi, iv after 30 mins; details: in vivo, 0.5 h
[30] = rat, in vivo, iv, 1 h
[31] = rat, in vivo, iv, 1 h; remark: listed apart in the source
Liver [32] = assay: Biodistribution in liver of Fischer 344 rat bearing rat 9L cells at 20 uCi, iv after 60 mins; assay type: ADME, organism-based; details: in vivo, 1 h; in short: as §1
Lung [33] = assay: Biodistribution in lung of Fischer 344 rat bearing rat 9L cells at 20 uCi, iv after 120 mins; assay type: ADME, organism-based; details: in vivo, 2 h; in short: as §1
Spleen [34] = assay: Biodistribution in spleen of Fischer 344 rat bearing rat 9L cells at 20 uCi, iv after 60 mins; assay type: ADME, organism-based; details: in vivo, 1 h; in short: as §1
[35] = Biodistribution in tumor of Fischer 344 rat bearing rat 9L cells at 20 uCi, iv after 30 mins; assay type: ADME, organism-based, Neoplasm; details: in vivo, 0.5 h; in short: as §1
Heart [36] = assay: Biodistribution in heart of Fischer 344 rat bearing rat 9L cells at 20 uCi, iv after 60 mins; assay type: ADME, organism-based; details: in vivo, 1 h; in short: as §1

C[C@](N)(C[18F])C(=O)O.Cl
Drug uptake (Muscle tissue [1]): 0.52 % ID/g | Drug uptake (Heart [2]): 0.23 % ID/g | Ratio [3]: 28.6 | Drug uptake (Liver [4]): 0.6 % ID/g | Drug uptake [5]: 0.16 % ID/g | Drug uptake (Kidney [6]): 2.96 % ID/g | Drug uptake (Blood [7]): 0.16 % ID/g | Drug uptake (Liver [8]): 0.32 % ID/g | Drug uptake (Blood [9]): 0.25 % ID/g | Drug uptake (Kidney [10]): 2.09 % ID/g | Drug uptake (Pancreas [11]): 1.17 % ID/g | Drug uptake (Bone [12]): 0.26 % ID/g | Drug uptake [13]: 2.46 % ID/g | Drug uptake (Lung [14]): 0.37 % ID/g | Drug uptake (Bone [15]): 0.23 % ID/g | Drug uptake (Spleen [16]): 0.72 % ID/g | Drug uptake (Blood [17]): 0.28 % ID/g | Drug uptake (Bone [18]): 0.36 % ID/g | Drug uptake (Muscle tissue [19]): 0.36 % ID/g | Drug uptake (Pancreas [20]): 2.96 % ID/g | Drug uptake (Kidney [21]): 3.47 % ID/g | Drug uptake (Lung [22]): 0.4 % ID/g | Drug uptake (Heart [23]): 0.32 % ID/g | Drug uptake (Muscle tissue [24]): 0.32 % ID/g | Drug uptake (Spleen [25]): 0.39 % ID/g | Ratio [26]: 27.5 | Drug uptake [27]: 0.17 % ID/g | Drug uptake (Pancreas [28]): 2.05 % ID/g | Drug uptake [29]: 0.15 % ID/g | Drug uptake (Brain): 0.06 % ID/g | Drug uptake [30]: 2.82 % ID/g | Drug uptake [31]: 0.1 % ID/g | Drug uptake (Liver [32]): 0.65 % ID/g | Drug uptake (Lung [33]): 0.23 % ID/g | Drug uptake (Spleen [34]): 0.71 % ID/g | Ratio [35]: 38.2 | Drug uptake (Heart [36]): 0.34 % ID/g

C[C@@](N)(C[18F])C(=O)O.Cl
Drug uptake (Muscle tissue [1]): 0.37 % ID/g | Drug uptake (Heart [2]): 0.34 % ID/g | Ratio [3]: 30.9 | Drug uptake (Liver [4]): 0.61 % ID/g | Drug uptake [5]: 0.17 % ID/g | Drug uptake (Kidney [6]): 7.62 % ID/g | Drug uptake (Blood [7]): 0.32 % ID/g | Drug uptake (Liver [8]): 0.42 % ID/g | Drug uptake (Blood [9]): 0.4 % ID/g | Drug uptake (Kidney [10]): 6.88 % ID/g | Drug uptake (Pancreas [11]): 2.79 % ID/g | Drug uptake (Bone [12]): 0.31 % ID/g | Drug uptake [13]: 1.38 % ID/g | Drug uptake (Lung [14]): 0.67 % ID/g | Drug uptake (Bone [15]): 0.3 % ID/g | Drug uptake (Spleen [16]): 0.73 % ID/g | Drug uptake (Blood [17]): 0.58 % ID/g | Drug uptake (Bone [18]): 0.3 % ID/g | Drug uptake (Muscle tissue [19]): 0.36 % ID/g | Drug uptake (Pancreas [20]): 3.75 % ID/g | Drug uptake (Kidney [21]): 8.71 % ID/g | Drug uptake (Lung [22]): 0.47 % ID/g | Drug uptake (Heart [23]): 0.43 % ID/g | Drug uptake (Muscle tissue [24]): 0.47 % ID/g | Drug uptake (Spleen [25]): 0.51 % ID/g | Ratio [26]: 27.7 | Drug uptake [27]: 0.16 % ID/g | Drug uptake (Pancreas [28]): 3.91 % ID/g | Drug uptake [29]: 0.19 % ID/g | Drug uptake (Brain): 0.07 % ID/g | Drug uptake [30]: 1.82 % ID/g | Drug uptake [31]: 0.06 % ID/g | Drug uptake (Liver [32]): 0.54 % ID/g | Drug uptake (Lung [33]): 0.36 % ID/g | Drug uptake (Spleen [34]): 0.62 % ID/g | Ratio [35]: 21.1 | Drug uptake (Heart [36]): 0.41 % ID/g
